According to ChEMBL document CHEMBL1135469, “Design, synthesis, and antiproliferative activity of some new pyrazole-fused amino derivatives of the pyranoxanthenone, pyranothioxanthenone, and pyranoacridone ring systems: a new class of cytotoxic agents” (J Med Chem, 2002):

Columns and labels:
HRT-18 cell line [1] = test: In vitro cytotoxic activity against human colon […] cell line ( standard deviation in parenthesis); format: functional, cell-based
Procedure, shortened: (§1)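 MTT assay on human cells grown in DMEM with 10% FBS and penicillin/streptomycin at 37 °C, 5% CO2. About 5000 cells/well; compounds diluted with DMSO are added after 24 h for 48 h. Then 1 mg/mL MTT (final) in serum-free, phenol-red-free RPMI for 4 h. Formazan dissolved in 2-propanol, OD 550 nm (ref 690 nm).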

Calf thymus DNA = test: In vitro inhibition of calf thymus DNA/ethidium bromide complex formation.; format: nucleic-acid assay
Procedure, shortened: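 Ethidium displacement: compounds added to 5 mM Tris-HCl/0.5 mM EDTA buffer, pH 8, containing calf thymus DNA (1 µg/mL) and ethidium bromide (1 µg/mL). EC50 is the concentration halving DNA/ethidium complex fluorescence. Mean of two experiments.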

L1210 = test: In vitro cytotoxic activity against murine leukemia cell line L1210; format: functional, cell-based; conditions: Mus musculus
HT-29 [2] = test: In vitro cytotoxic activity against human colon HT-29 cell line ( standard deviation in parenthesis); format: functional, cell-based; procedure, shortened: as §1
MDA-MB-231 [3] = test: In vitro cytotoxic activity against human breast MDA-MB-231 cell line ( standard deviation in parenthesis); format: functional, cell-based; procedure, shortened: as §1
HCT-116 [4] = test: In vitro cytotoxic activity against human colon HCT116 cell line ( standard deviation in parenthesis); format: functional, cell-based; procedure, shortened: as §1
A549 [5] = test: In vitro cytotoxic activity against human lung A549 cell line); format: functional, cell-based
Procedure, shortened: (§2)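 MTT assay on human tumour cells grown in DMEM with 10% FBS, penicillin and streptomycin at 37 °C, 5% CO2. About 5000 cells/well were seeded, and compounds diluted with DMSO were added after 24 h. After 48 h exposure, 1 mg/mL MTT (final) was added for 4 h. Formazan was dissolved in 2-propanol and read at 550 nm (reference 690 nm).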

HT-29 [6] = test: In vitro cytotoxic activity against human colon HT-29 cell line; format: functional, cell-based; procedure, shortened: as §1
HRT-18 cell line [7] = test: In vitro cytotoxic activity against human colon HRT-18 cell line; format: functional, cell-based; procedure, shortened: as §2
HCT-116 [8] = test: In vitro cytotoxic activity against human colon HCT116 cell line; format: functional, cell-based; procedure, shortened: as §1
A549 [9] = test: In vitro cytotoxic activity against human lung A549 cell line; format: functional, cell-based; procedure, shortened: as §1
MDA-MB-231 [10] = test: In vitro cytotoxic activity against human breast MDA-MB-231 cell line; format: functional, cell-based; procedure, shortened: as §1
HRT-18 cell line [11] = test: In vitro inhibition of HRT-18 (human colon) cell proliferation.; format: functional, cell-based; procedure, shortened: as §1
A549 [12] = test: In vitro cytotoxic activity against human lung A549 cell line ( standard deviation in parenthesis); format: functional, cell-based; procedure, shortened: as §2

Compound	IC50 (HRT-18 cell line [1]) [µM]	EC50 (Calf thymus DNA) [µM]	IC50 (L1210) [µM]	IC50 (HT-29 [2]) [µM]	IC50 (MDA-MB-231 [3]) [µM]	IC50 (HCT-116 [4]) [µM]	IC50 (A549 [5]) [µM]	IC50 (HT-29 [6]) [µM]	IC50 (HRT-18 cell line [7]) [µM]	IC50 (HCT-116 [8]) [µM]	IC50 (A549 [9]) [µM]	IC50 (MDA-MB-231 [10]) [µM]	IC50 (HRT-18 cell line [11]) [µM]	IC50 (A549 [12]) [µM]
CC1(C)C=Cc2c(cc3c4c(nn3CCOS(C)(=O)=O)-c3ccccc3Sc24)O1	30	> 500	15	45	> 100	44								
COc1cc2c(c3c1c(=O)c1ccccc1n3C)C=CC(C)(C)O2 [ACRONINE]		270					> 100	> 100	> 100	> 100				
CN(C)CCn1nc2c3c(c4c(cc31)OC(C)(C)C=C4)Oc1ccccc1-2		431	9.8					18		54	32	50	50	
Cc1c2ccncc2c(C)c2c1[nH]c1ccccc12 [ELLIPTECINE]		22.2		15	2.3									10
CCN(CC)CCn1nc2c3c(c4c(cc31)OC(C)(C)C=C4)Oc1ccccc1-2			9.1					9		40	10	9	5	
CC1(C)C=Cc2c(cc3c4c(nn3CCOS(C)(=O)=O)-c3ccccc3Oc24)O1	22		31.9	24	53	33					> 100			
COc1cccc2c1Oc1c3c(cc4c1c-2nn4CCN1CCCCC1)OC(C)(C)C=C3		290	16.5					6		54	31	37	12	
CC1(C)C=Cc2c(cc3c4c(nn3CCN3CCCC3)-c3ccccc3Oc24)O1			8.3					9		42	27	12	30	
COc1cccc2c1Oc1c3c(cc4c1c-2nn4CCN(C)C)OC(C)(C)C=C3		150	14.6					9		51	50	48	17	
COc1cccc2c1Oc1c3c(cc4c1c-2nn4CCN1CCCC1)OC(C)(C)C=C3		71.7	10.6					8		43	33	11	60	
COc1cccc2c1Oc1c3c(cc4c1c-2nn4CCO)OC(C)(C)C=C3		274	> 10					> 100		64	> 100	> 100	> 100	
CCN(CC)CCn1nc2c3c(c4c(cc31)OC(C)(C)C=C4)Oc1c(OC)cccc1-2		273	9.9					9		41	33	11	30	
CC1(C)C=Cc2c(cc3c4c(nn3CCN3CCCCC3)-c3ccccc3Oc24)O1			10.1					6.5		20	15	20	10	
CC1(C)C=Cc2c(cc3c4c(nn3CCO)-c3ccccc3Oc24)O1			> 10					12		28	> 100	100	4	
COc1ccc2c(c1)-c1nn(CCOS(C)(=O)=O)c3cc4c(c(c13)N2C)C=CC(C)(C)O4			0.4	18	12	12					> 100			
CN1c2ccccc2-c2nn(CCOS(C)(=O)=O)c3cc4c(c1c23)C=CC(C)(C)O4			2.5	20		49								
O=C1c2c(O)ccc(O)c2C(=O)c2c(NCCNCCO)ccc(NCCNCCO)c21 [MITOXANTRONE]		3.4			1									
COc1cccc2c1Oc1c3c(cc4c1c-2nn4CCOS(C)(=O)=O)OC(C)(C)C=C3			26.7											
